Converted amounts (≈) assume the structure as drawn.
Legend:
Assay type in all cases: functional
Candida albicans [1] = experiment: Antimicrobial activity against Candida albicans at 24 hrs
Outline: (§1)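 Bloodstream isolates from hospitalized candidemia patients, stored at −70°C and subcultured overnight on Sabouraud dextrose agar. Tested by CLSI M27-A2 broth microdilution in RPMI 1640-2% dextrose with 0.165 M MOPS, pH 7.0. Fluconazole was given as serial doubling dilutions from 0.5 to 256.0 μg/ml. Inoculum was a 0.5 McFarland suspension diluted to 2×. Plates were incubated at 35°C. MIC was read at 24 and 48 h as a marked reduction in turbidity, with ATCC 6258 and ATCC 22019 as QC strains.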

Candida albicans [2] = experiment: Ratio of weight normalized daily dose in candidemia patient to MIC at 48 hrs against Candida albicans
Outline: (§2)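 Fluconazole daily dose (mg/kg) of each nonneutropenic candidemia patient divided by the MIC of their bloodstream isolate. MIC by CLSI M27-A2 broth microdilution in RPMI 1640-2% dextrose, 0.165 M MOPS, pH 7.0. Serial doubling dilutions ran 0.5–256.0 μg/ml. Inoculum was a 0.5 McFarland suspension diluted to 2×. Incubated at 35°C; MIC read at 24 and 48 h as marked turbidity reduction.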

Homo sapiens [3] = species: Homo sapiens; experiment: Mortality rate stratified by 24 hrs MIC in dose-dependently susceptible Candida species infected patient
Outline: (§3)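 Patients were fluconazole-treated nonneutropenic adults with candidemia. Isolate MICs were obtained by CLSI M27-A2 broth microdilution, read at 24 or 48 h. Patients were grouped by susceptibility breakpoint category. Mortality was compared by chi-square analysis.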

Nakaseomyces glabratus [4] = experiment: Antimicrobial activity against Candida glabrata at 24 hrs; outline: as §1
Homo sapiens [5] = species: Homo sapiens; experiment: Mortality rate in Candida tropicalis infected candidemia patient
Outline: (§4)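 Subjects were adults (≥18 y) hospitalized >48 h before a Candida-positive blood culture, enrolled 2002–2005 at two hospitals, and treated with fluconazole. Patients were excluded if fluconazole started >24 h before culture or >2 days after it. Species was identified by Vitek YBC or API 20C Aux. Mortality is given per infecting species.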

Homo sapiens [6] = species: Homo sapiens; experiment: Mortality rate in Candida parapsilosis infected candidemia patient; outline: as §4
Homo sapiens [7] = species: Homo sapiens; experiment: Mortality rate stratified by 48 hrs MIC in resistant Candida species infected patient; outline: as §3
Candida albicans [8] = experiment: Ratio of weight normalized daily dose in candidemia patient to MIC against Candida albicans; outline: as §2
Nakaseomyces glabratus [9] = experiment: Ratio of weight normalized daily dose in candidemia patient to MIC against Candida glabrata
Outline: (§5)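 MICs for patient Candida blood isolates were measured by CLSI M27-A2 microdilution in RPMI 1640-2% dextrose with 0.165 M MOPS, pH 7.0. Fluconazole was tested at 0.5–256 μg/ml in doubling dilutions, incubated at 35°C, and read at 24 h and 48 h by marked turbidity reduction. The fluconazole dose in mg/kg body weight was divided by the 24-h or 48-h MIC.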

Candida parapsilosis [10] = experiment: Antimicrobial activity against Candida parapsilosis at 24 hrs; details: Lodderomyces parapsilosis; outline: as §1
Candida parapsilosis [11] = experiment: Ratio of weight normalized daily dose in candidemia patient to MIC against Candida parapsilosis; outline: as §5
Clavispora lusitaniae [12] = experiment: Ratio of weight normalized daily dose in candidemia patient to MIC against Candida lusitaniae; outline: as §5
Nakaseomyces glabratus [13] = experiment: Ratio of AUC in candidemia patient to MIC against Candida glabrata
Outline: (§6)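 Bloodstream Candida isolates came from hospitalized adults treated with fluconazole. MICs were measured by CLSI M27-A2 broth microdilution in RPMI 1640-2% dextrose with 0.165 M MOPS, pH 7.0. Fluconazole was tested in doubling dilutions of 0.5–256 μg/ml at 35°C, read at 24 and 48 h as a marked drop in turbidity. AUC is the individual dose divided by clearance estimated from creatinine clearance. The ratio is AUC divided by the 24- or 48-h MIC.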

Clavispora lusitaniae [14] = experiment: Antimicrobial activity against Candida lusitaniae at 24 hrs; outline: as §1
Candida albicans [15] = experiment: Antimicrobial activity against Candida albicans at 48 hrs; outline: as §1
Candida parapsilosis [16] = experiment: Ratio of AUC in candidemia patient to MIC against Candida parapsilosis; outline: as §6
Candida tropicalis [17] = experiment: Antimicrobial activity against Candida tropicalis at 24 hrs; outline: as §1
Homo sapiens [18] = species: Homo sapiens; experiment: Ratio of weight normalized daily dose in non-surviving candidemia patient to MIC at 48 hrs against Candida species; outline: as §5
Candida tropicalis [19] = experiment: Ratio of weight normalized daily dose in candidemia patient to MIC against Candida tropicalis; outline: as §5
Homo sapiens [20] = species: Homo sapiens; experiment: Mortality rate stratified by 48 hrs MIC in dose-dependently susceptible Candida species infected patient; outline: as §3
Nakaseomyces glabratus [21] = experiment: Ratio of weight normalized daily dose in candidemia patient to MIC at 24 hrs against Candida glabrata; outline: as §5
Candida parapsilosis [22] = experiment: Antimicrobial activity against Candida parapsilosis at 48 hrs; details: Lodderomyces parapsilosis; outline: as §1
Candida albicans [23] = experiment: Ratio of weight normalized daily dose in candidemia patient to MIC at 24 hrs against Candida albicans; outline: as §2
Homo sapiens [24] = species: Homo sapiens; experiment: Mortality rate stratified by 24 hrs MIC in susceptible Candida species infected patient; outline: as §3
Homo sapiens [25] = species: Homo sapiens; experiment: Mortality rate stratified by 24 hrs MIC in resistant Candida species infected patient; outline: as §3
Candida [26] = experiment: Ratio of weight normalized daily dose in surviving candidemia patient to MIC at 48 hrs against Candida species; outline: as §5
Candida albicans [27] = experiment: Ratio of AUC in candidemia patient to MIC against Candida albicans; outline: as §6
Candida tropicalis [28] = experiment: Antimicrobial activity against Candida tropicalis at 48 hrs; outline: as §1
Candida [29] = experiment: Ratio of AUC in surviving candidemia patient to MIC at 48 hrs against Candida species; outline: as §6
Nakaseomyces glabratus [30] = experiment: Ratio of weight normalized daily dose in candidemia patient to MIC at 48 hrs against Candida glabrata; outline: as §5
Nakaseomyces glabratus [31] = experiment: Antimicrobial activity against Candida glabrata at 48 hrs; outline: as §1
Candida [32] = experiment: Ratio of weight normalized daily dose in non-surviving candidemia patient to MIC at 24 hrs against Candida species; outline: as §5
Candida tropicalis [33] = experiment: Ratio of AUC in candidemia patient to MIC against Candida tropicalis; outline: as §6
Candida [34] = experiment: Ratio of weight normalized daily dose in surviving candidemia patient to MIC at 24 hrs against Candida species
Outline: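 Weight-normalized fluconazole daily dose (mg/kg) was divided by the isolate MIC read at 24 h (CLSI M27-A2 broth microdilution, 35°C). Ratios were log10-transformed before analysis. Surviving patients were compared with nonsurvivors, with logistic regression used against mortality.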

Candida [35] = experiment: Ratio of AUC in surviving candidemia patient to MIC at 24 hrs against Candida species; outline: as §6
Homo sapiens [36] = species: Homo sapiens; experiment: Mortality rate in Candida glabrata infected candidemia patient; outline: as §4
Homo sapiens [37] = species: Homo sapiens; experiment: Mortality rate in Candida albicans infected candidemia patient; outline: as §4
Clavispora lusitaniae [38] = experiment: Ratio of AUC in candidemia patient to MIC against Candida lusitaniae; outline: as §6
Homo sapiens [39] = species: Homo sapiens; experiment: Mortality rate in Candida lusitaniae infected candidemia patient; outline: as §4
Clavispora lusitaniae [40] = experiment: Antimicrobial activity against Candida lusitaniae at 48 hrs; outline: as §1
Homo sapiens [41] = species: Homo sapiens; experiment: Mortality rate stratified by 48 hrs MIC in susceptible Candida species infected patient; outline: as §3
Candida [42] = experiment: Ratio of AUC in non-surviving candidemia patient to MIC at 48 hrs against Candida species; outline: as §6

OC(Cn1cncn1)(Cn1cncn1)c1ccc(F)cc1F [FLUCONAZOLE]
MIC50 (Candida albicans [1]): 0.25 µg/mL (≈ 0.816 µM)
Ratio (Candida albicans [2]): 13.17
Activity (Homo sapiens [3]): 50%
MIC50 (Nakaseomyces glabratus [4]): 4 µg/mL (≈ 13.1 µM)
Activity (Homo sapiens [5]): 0%
Activity (Homo sapiens [6]): 0%
Activity (Homo sapiens [7]): 50%
Ratio (Candida albicans [8]): 15.4
Ratio (Nakaseomyces glabratus [9]): 1.9
MIC50 (Candida parapsilosis [10]): 1.25 µg/mL (≈ 4.08 µM)
Ratio (Candida parapsilosis [11]): 10.7
Ratio (Clavispora lusitaniae [12]): 3.3
RatioAUC/MIC (Nakaseomyces glabratus [13]): 182
MIC50 (Clavispora lusitaniae [14]): 2 µg/mL (≈ 6.53 µM)
MIC50 (Candida albicans [15]): 0.5 µg/mL (≈ 1.63 µM)
MIC90 (Candida albicans [15]): 8 µg/mL (≈ 26.1 µM)
RatioAUC/MIC (Candida parapsilosis [16]): 635
MIC50 (Candida tropicalis [17]): 1 µg/mL (≈ 3.27 µM)
Ratio (Homo sapiens [18]): 6.1
Ratio (Candida tropicalis [19]): 11.4
Activity (Homo sapiens [20]): 50%
Ratio (Nakaseomyces glabratus [21]): 1.88
MIC50 (Candida parapsilosis [22]): 0.5 µg/mL (≈ 1.63 µM)
MIC90 (Candida parapsilosis [22]): 8 µg/mL (≈ 26.1 µM)
Ratio (Candida albicans [23]): 15.39
Activity (Homo sapiens [24]): 18%
Activity (Homo sapiens [25]): 50%
Ratio (Candida [26]): 10.7
RatioAUC/MIC (Candida albicans [27]): 946
MIC50 (Candida tropicalis [28]): 0.5 µg/mL (≈ 1.63 µM)
MIC90 (Candida tropicalis [28]): 8 µg/mL (≈ 26.1 µM)
Ratio (Candida [29]): 614
Ratio (Nakaseomyces glabratus [30]): 1.51
MIC50 (Nakaseomyces glabratus [31]): 0.5 µg/mL (≈ 1.63 µM)
MIC90 (Nakaseomyces glabratus [31]): 8 µg/mL (≈ 26.1 µM)
Ratio (Candida [32]): 7
RatioAUC/MIC (Candida tropicalis [33]): 657
Activity (Candida [34]): 13.3
Ratio (Candida [35]): 775
Activity (Homo sapiens [36]): 36.4%
Activity (Homo sapiens [37]): 16.3%
RatioAUC/MIC (Clavispora lusitaniae [38]): 232
Activity (Homo sapiens [39]): 33.3%
MIC50 (Clavispora lusitaniae [40]): 0.5 µg/mL (≈ 1.63 µM)
MIC90 (Clavispora lusitaniae [40]): 8 µg/mL (≈ 26.1 µM)
Activity (Homo sapiens [41]): 18%
Ratio (Candida [42]): 496

Source: ChEMBL document CHEMBL1142179, “Association of fluconazole area under the concentration-time curve/MIC and dose/MIC ratios with mortality in nonneutropenic patients with candidemia” (2007)
